Experimental data gathered from unrelated publications.
Compare with care: the assays were run in different laboratories.
Target: Serine/threonine-protein kinase NIM1 (NIM1K, Homo sapiens, UniProt Q8IY84)

SMILES	effect on	action	technique	concentration	quantity	value
Cc1ccc(NC(=O)c2ccc(C)c(C(F)(F)F)c2)cc1C#Cc1nn(C2CCC(O)CC2)c2ncnc(N)c12 (centres unmarked)	cell-free assay	–	–	10 µM	remaining signal	131%
Cc1cc(NC(=O)c2cccc3cc(-c4cccc5[nH]nc(N)c45)ccc23)ccc1F	enzyme activity	inhibitor	–	0.1 µM	activity vs control	115%
Nc1ncnc2occ(-c3ccc(NC(=O)Nc4cc(C(F)(F)F)ccc4F)cc3)c12	cell-free assay	inhibitor	–	20 µM	remaining signal	67%
CC/C(=N\NC(=O)NCc1cccc(O)c1)c1ccc(O)c(C)c1O	enzyme activity	inhibitor	–	0.1 µM	inhibition	-2.9%
CN1CC(Oc2cnc(C#N)cc2-c2ccn3nc(NC(=O)C4CC4)cc3c2)C1	enzyme activity	inhibitor	–	1 µM	inhibition	8%
O=C(Nc1cnn(-c2csc(C(=O)NC3COC3)c2)c1)Nc1c(F)cccc1Cl	enzyme activity	inhibitor	–	5 µM	remaining activity	70.7%
Cc1c(C(=O)O)cc(-c2ccc(C3CCNCC3)cc2)c2ccc(-c3ccc(C(F)(F)F)cc3)cc12	binding	–	competition with immobilised ligand	1 µM	remaining binding	92%
COc1cc(Cl)c(C(=O)N[C@@H](CN[C@H]2CC[C@@H](N)CC2)Cc2ccc(C#N)cc2)cc1-c1ccc(CN[C@H](C)c2ccc(C)cc2)o1	enzyme activity	inhibitor	–	1 µM	remaining activity	98%
Cc1cnc(NC2CCOCC2)nc1-n1cnc(C(=O)NC(CN)c2cc(F)cc(Cl)c2)c1 (centres unmarked)	enzyme activity	inhibitor	radiometric	1 µM	remaining activity	40%
O=C(Nc1cnn(-c2csc(C(=O)NC3COC3)c2)c1)Nc1ccccc1Cl	enzyme activity	inhibitor	–	5 µM	remaining activity	101%
COc1cc(-c2cn(C3CCc4ccccc4N(CC(F)(F)F)C3=O)nn2)ccc1-n1ccc(C)n1 (centres unmarked)	cell-free assay	–	competition with immobilised ligand	1 µM	remaining binding	80%
